Source: ChEMBL document CHEMBL1121899, “Biological activities of photoaffinity labeling analogues of kinins and their irreversible effects on kinin receptors” (1981)
Where a SMILES comes first, the peptide text is derived from it.

Legend:
Assay type in all cases: functional
[1] = target: T1, B1 bradykinin receptor (Homo sapiens) (UniProt P46663); test: Intrinsic activity was determined; conditions: Oryctolagus cuniculus
T1 sequence (whole entry): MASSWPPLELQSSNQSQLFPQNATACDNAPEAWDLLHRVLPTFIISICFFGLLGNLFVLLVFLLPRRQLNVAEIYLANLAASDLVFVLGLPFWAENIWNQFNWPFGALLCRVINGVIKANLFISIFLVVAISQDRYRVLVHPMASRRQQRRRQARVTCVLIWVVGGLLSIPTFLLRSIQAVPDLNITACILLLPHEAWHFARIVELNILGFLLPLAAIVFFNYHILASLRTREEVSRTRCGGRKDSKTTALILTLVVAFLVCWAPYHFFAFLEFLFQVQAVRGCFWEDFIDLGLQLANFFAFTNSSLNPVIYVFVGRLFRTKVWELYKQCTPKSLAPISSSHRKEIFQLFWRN

Oryctolagus cuniculus [2] = organism: Oryctolagus cuniculus; test: In vitro 50 % Maximal response in rabbit aorta expressing B1 receptor; conditions: read-out: ED50 (the source's name)
Oryctolagus cuniculus [3] = organism: Oryctolagus cuniculus; test: The compound was tested in vitro on rabbit aorta for residual response in presence of ultraviolet light
How it was run: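 Aorta strips in cycloheximide were challenged twice with [des-Arg⁹]BK and checked with 3 µM noradrenaline and 0.2 µM [Sar¹]angiotensin II. They were then incubated with 100 µM (4'-amino)Phe plus the photolabel and irradiated 10 min around 365 nm (18 mW/cm²). This was done once or twice. Residual [des-Arg⁹]BK response at 60 min was expressed as percent of reference tissues.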

[4] = target: T2, B2 bradykinin receptor (Homo sapiens) (UniProt P30411); test: Percent agonistic activity in rabbit jugular vein expressing B2 receptor relative to bradykinin; conditions: Oryctolagus cuniculus
T2 sequence (whole entry): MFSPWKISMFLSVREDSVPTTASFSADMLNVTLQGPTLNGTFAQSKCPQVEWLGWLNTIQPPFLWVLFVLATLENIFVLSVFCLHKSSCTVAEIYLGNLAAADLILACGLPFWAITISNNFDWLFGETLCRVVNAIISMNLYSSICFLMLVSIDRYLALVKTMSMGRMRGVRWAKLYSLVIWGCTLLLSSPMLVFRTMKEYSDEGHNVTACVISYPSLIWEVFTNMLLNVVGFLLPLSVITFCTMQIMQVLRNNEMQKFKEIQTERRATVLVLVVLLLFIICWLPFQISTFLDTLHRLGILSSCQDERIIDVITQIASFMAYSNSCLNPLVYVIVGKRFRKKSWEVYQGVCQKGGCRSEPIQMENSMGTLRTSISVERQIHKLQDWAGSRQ
How it was run: (§1)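 Isolated rabbit jugular vein strips were equilibrated about 2 h with protease inhibitor SQ 14225 (100 ng/mL) under incandescent light, with no UV. pD₂ was taken as −log of the half-maximal concentration. Relative affinity is given as percent of BK. Specificity was checked by desensitization with BK or an analogue. Antagonists were given as pA₂ from the ID₅₀ that reduces a double agonist dose to a single-dose response.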

[5] = target: T2, B2 bradykinin receptor (Homo sapiens); test: In vitro 50 % Maximal response in jugular vein expressing B2 receptor; conditions: Oryctolagus cuniculus; how it was run: as §1
Oryctolagus cuniculus [6] = organism: Oryctolagus cuniculus; test: Competitive protection towards rabbit aorta in the presence of light
How it was run: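 Rabbit aorta strips (B1), with cycloheximide 10 µg/mL present after 3 h equilibration. Tissue pretreated with 50 µM [Leu⁸,des-Arg⁹]BK before the photolabel, scavenger (4'-amino)Phe 100 µM, and 10 min irradiation around 365 nm (18 mW/cm²). Residual [des-Arg⁹]BK response read 60 min after treatment, relative to reference tissues.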

Compound	Alpha E [1]	Relative affinity [4]	also measured
NC(N)=NCCC[C@H](N)C(=O)N1CCC[C@H]1C(=O)N1CCC[C@H]1C(=O)NCC(=O)N[C@@H](Cc1ccccc1)C(=O)N[C@@H](CO)C(=O)N1CCC[C@H]1C(=O)N[C@@H](Cc1ccc(N)cc1)C(=O)O	1	–	EC50 (Oryctolagus cuniculus [2]): 4.65 µM
[N-]=[N+]=Nc1ccc(/N=N/c2cc(C[C@H](NC(=O)CNC(=O)[C@@H]3CCCN3C(=O)[C@@H]3CCCN3C(=O)[C@@H](N)CCCN=C(N)N)C(=O)N[C@@H](CO)C(=O)N3CCC[C@H]3C(=O)N[C@@H](Cc3ccccc3)C(=O)O)ccc2O)cc1 (HELM PEPTIDE1{R.P.P.G.[[N-]=[N+]=Nc1ccc(/N=N/c2cc(C[C@H](N[*:1])C(=O)[*:2])ccc2O)cc1].S.P.F}$$$$V2.0)	1	–	Response (Oryctolagus cuniculus [3]): 69%; EC50 (Oryctolagus cuniculus [2]): 1.28 µM
NC(N)=NCCC[C@H](N)C(=O)N1CCC[C@H]1C(=O)N1CCC[C@H]1C(=O)NCC(=O)N[C@@H](Cc1ccc([N+](=O)[O-])cc1)C(=O)N[C@@H](CO)C(=O)N1CCC[C@H]1C(=O)N[C@@H](Cc1ccccc1)C(=O)O	1	–	Response (Oryctolagus cuniculus [3]): 92%; EC50 (Oryctolagus cuniculus [2]): 0.437 µM
NC(N)=NCCC[C@H](NC(=O)[C@H](CC1CCCCC1)NC(=O)[C@@H]1CCCN1C(=O)[C@H](CO)NC(=O)[C@H](Cc1ccccc1)NC(=O)CNC(=O)[C@@H]1CCCN1C(=O)[C@@H]1CCCN1C(=O)[C@@H](N)CCCN=C(N)N)C(=O)O (HELM PEPTIDE1{R.P.P.G.F.S.P.[Cha].R}$$$$V2.0)	1	23%	–
H-RPPGDSPFR-OH	–	0.08%	–
NC(N)=NCCC[C@H](N)C(=O)N1CCC[C@H]1C(=O)N1CCC[C@H]1C(=O)NCC(=O)N[C@@H](Cc1ccccc1)C(=O)N[C@@H](CO)C(=O)N1CCC[C@H]1C(=O)N[C@@H](CC1CCCCC1)C(=O)O (HELM PEPTIDE1{R.P.P.G.F.S.P.[Cha]}$$$$V2.0)	0	–	–
H-RPPGYSPF-OH	1	–	EC50 (Oryctolagus cuniculus [2]): 0.869 µM
COc1ccc(C[C@H](NC(=O)CNC(=O)[C@@H]2CCCN2C(=O)[C@@H]2CCCN2C(=O)[C@@H](N)CCCN=C(N)N)C(=O)N[C@@H](CO)C(=O)N2CCC[C@H]2C(=O)N[C@@H](Cc2ccccc2)C(=O)O)cc1 (H-RPPGY(Me)SPF-OH)	1	–	–
COc1ccc(C[C@H](NC(=O)[C@@H]2CCCN2C(=O)[C@H](CO)NC(=O)[C@H](Cc2ccccc2)NC(=O)CNC(=O)[C@@H]2CCCN2C(=O)[C@@H]2CCCN2C(=O)[C@@H](N)CCCN=C(N)N)C(=O)N[C@@H](CCCN=C(N)N)C(=O)O)cc1 (H-RPPGFSPY(Me)R-OH)	1	65%	–
H-RPPGFSPA-OH	0	–	–
H-RPPGASPF-OH	1	–	–
H-RPPGYSPFR-OH	1	0.3%	–
COc1ccc(C[C@H](NC(=O)[C@@H]2CCCN2C(=O)[C@H](CO)NC(=O)[C@H](Cc2ccccc2)NC(=O)CNC(=O)[C@@H]2CCCN2C(=O)[C@@H]2CCCN2C(=O)[C@@H](N)CCCN=C(N)N)C(=O)O)cc1 (H-RPPGFSPY(Me)-OH)	1	–	–
H-RPPGLSPFR-OH	1	8%	–
NC(N)=NCCC[C@H](NC(=O)[C@H](Cc1ccccc1)NC(=O)[C@@H]1CCCN1C(=O)[C@H](CO)NC(=O)[C@H](CC1CCCCC1)NC(=O)CNC(=O)[C@@H]1CCCN1C(=O)[C@@H]1CCCN1C(=O)[C@@H](N)CCCN=C(N)N)C(=O)O (HELM PEPTIDE1{R.P.P.G.[Cha].S.P.F.R}$$$$V2.0)	1	23%	–
NC(N)=NCCC[C@H](NC(=O)[C@H](Cc1cc(I)c(N)c(I)c1)NC(=O)[C@@H]1CCCN1C(=O)[C@H](CO)NC(=O)[C@H](Cc1ccccc1)NC(=O)CNC(=O)[C@@H]1CCCN1C(=O)[C@@H]1CCCN1C(=O)[C@@H](N)CCCN=C(N)N)C(=O)O (HELM PEPTIDE1{R.P.P.G.F.S.P.[Nc1c(I)cc(C[C@H](N[*:1])C(=O)[*:2])cc1I].R}$$$$V2.0)	–	< 0.01%	ED50 [5]: > 100 µM
COc1ccc(C[C@H](NC(=O)CNC(=O)[C@@H]2CCCN2C(=O)[C@@H]2CCCN2C(=O)[C@@H](N)CCCN=C(N)N)C(=O)N[C@@H](CO)C(=O)N2CCC[C@H]2C(=O)N[C@@H](Cc2ccccc2)C(=O)N[C@@H](CCCN=C(N)N)C(=O)O)cc1 (H-RPPGY(Me)SPFR-OH)	1	14%	–

Compound	Alpha E [1]	Relative affinity [4]	also measured
NC(N)=NCCC[C@H](N)C(=O)N1CCC[C@H]1C(=O)N1CCC[C@H]1C(=O)NCC(=O)N[C@@H](Cc1ccccc1)C(=O)N[C@@H](CO)C(=O)N1CCC[C@H]1C(=O)N[C@@H](Cc1ccccc1)C(=O)O	1	–	Response (Oryctolagus cuniculus [3]): 85%; EC50 (Oryctolagus cuniculus [2]): 0.068 µM
N#[N+]c1ccc(C[C@H](NC(=O)CNC(=O)[C@@H]2CCCN2C(=O)[C@@H]2CCCN2C(=O)[C@@H](N)CCCN=C(N)N)C(=O)N[C@@H](CO)C(=O)N2CCC[C@H]2C(=O)N[C@@H](Cc2ccccc2)C(=O)O)cc1	1	–	EC50 (Oryctolagus cuniculus [2]): 3.75 µM
H-RPPGFSPLR-OH	1	0.1%	–
NC(N)=NCCC[C@H](N)C(=O)N1CCC[C@H]1C(=O)N1CCC[C@H]1C(=O)NCC(=O)N[C@@H](Cc1ccccc1)C(=O)N[C@@H](CO)C(=O)N1CCC[C@H]1C(=O)N[C@@H](Cc1ccc([N+](=O)[O-])cc1)C(=O)O	–	–	Response (Oryctolagus cuniculus [3]): 76%; Competitive protection (Oryctolagus cuniculus [6]): 75; EC50 (Oryctolagus cuniculus [2]): > 100 µM
N=C(N)NCCC[C@H](NC(=O)[C@H](Cc1ccccc1)NC(=O)[C@@H]1CCCN1C(=O)[C@H](CO)NC(=O)[C@H](Cc1cc(I)c(N)c(I)c1)NC(=O)CNC(=O)[C@@H]1CCCN1C(=O)[C@@H]1CCCN1C(=O)[C@@H](N)CCCNC(=N)N)C(=O)O (HELM PEPTIDE1{R.P.P.G.[Nc1c(I)cc(C[C@H](N[*:1])C(=O)[*:2])cc1I].S.P.F.R}$$$$V2.0)	–	< 0.01%	ED50 [5]: > 100 µM
[N-]=[N+]=Nc1ccc(C[C@H](NC(=O)CNC(=O)[C@@H]2CCCN2C(=O)[C@@H]2CCCN2C(=O)[C@@H](N)CCCN=C(N)N)C(=O)N[C@@H](CO)C(=O)N2CCC[C@H]2C(=O)N[C@@H](Cc2ccccc2)C(=O)O)cc1	1	–	Response (Oryctolagus cuniculus [3]): 90%; EC50 (Oryctolagus cuniculus [2]): 0.461 µM
NC(N)=NCCC[C@H](N)C(=O)N1CCC[C@H]1C(=O)N1CCC[C@H]1C(=O)NCC(=O)N[C@@H](Cc1ccc(N)cc1)C(=O)N[C@@H](CO)C(=O)N1CCC[C@H]1C(=O)N[C@@H](Cc1ccccc1)C(=O)O	1	–	EC50 (Oryctolagus cuniculus [2]): 5.46 µM
H-RPPGFSPDR-OH	–	0.04%	–
H-RPPGFSPYR-OH	1	3.5%	–
H-RPPGLSPF-OH	1	–	–
H-RPPGFSPAR-OH	1	0.01%	–
H-RPPGFSPY-OH	1	–	–
CC(C)C[C@H](NC(=O)[C@@H]1CCCN1C(=O)[C@H](CO)NC(=O)[C@H](Cc1ccccc1)NC(=O)CNC(=O)[C@@H]1CCCN1C(=O)[C@@H]1CCCN1C(=O)[C@@H](N)CCCN=C(N)N)C(=O)O	0	–	–
NC(N)=NCCC[C@H](NC(=O)[C@H](Cc1ccc(N)cc1)NC(=O)[C@@H]1CCCN1C(=O)[C@H](CO)NC(=O)[C@H](Cc1ccccc1)NC(=O)CNC(=O)[C@@H]1CCCN1C(=O)[C@@H]1CCCN1C(=O)[C@@H](N)CCCN=C(N)N)C(=O)O (HELM PEPTIDE1{R.P.P.G.F.S.P.[Nc1ccc(C[C@H](N[*:1])C(=O)[*:2])cc1].R}$$$$V2.0)	1	9%	ED50 [5]: 0.0195 µM
NC(N)=NCCC[C@H](NC(=O)[C@H](Cc1ccccc1)NC(=O)[C@@H]1CCCN1C(=O)[C@H](CO)NC(=O)[C@H](Cc1ccc(N)cc1)NC(=O)CNC(=O)[C@@H]1CCCN1C(=O)[C@@H]1CCCN1C(=O)[C@@H](N)CCCN=C(N)N)C(=O)O (HELM PEPTIDE1{R.P.P.G.[Nc1ccc(C[C@H](N[*:1])C(=O)[*:2])cc1].S.P.F.R}$$$$V2.0)	1	3%	ED50 [5]: 0.057 µM
H-RPPGASPFR-OH	1	0.1%	–
NC(N)=NCCC[C@H](N)C(=O)N1CCC[C@H]1C(=O)N1CCC[C@H]1C(=O)NCC(=O)N[C@@H](CC1CCCCC1)C(=O)N[C@@H](CO)C(=O)N1CCC[C@H]1C(=O)N[C@@H](Cc1ccccc1)C(=O)O (HELM PEPTIDE1{R.P.P.G.[Cha].S.P.F}$$$$V2.0)	1	–	–
